According to ChEMBL document CHEMBL1287795, “Synthesis and biological evaluation of 1H-benzimidazol-5-ols as potent HBV inhibitors” (Bioorg Med Chem Lett, 2010):

What was measured:
[1] = Cytotoxicity against human HepG2(2.2.15) after 9 days by neutral dye uptake method; type: cell-based; conditions: HepG2(2.2.15) cells
Summary of the method: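 Confluent 2.2.15 cells were exposed to compound in culture medium for 9 consecutive days, with untreated controls on every plate. Viability was read as neutral red uptake by absorbance at 510 nm relative to untreated cells, giving CC50. Mean and SD of three separate experiments.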

[2] = tested on: Hepatitis B virus; assay: Antiviral activity against Hepatitis B virus infected in HepG2.2.15 assessed as inhibition of HBV replication at <245.1 +/- 4.8 uM by quantitative Southern blot hybridization analysis; type: functional, organism-based; conditions: hepg2 2.2.15
[3] = tested on: Hepatitis B virus; assay: Antiviral activity against Hepatitis B virus infected in HepG2.2.15 assessed as inhibition of HBsAg production at <245.1 +/- 4.8 uM by EIA; type: functional, organism-based; conditions: hepg2 2.2.15
[4] = tested on: Hepatitis B virus; assay: Antiviral activity against Hepatitis B virus infected in HepG2.2.15 assessed as inhibition of HBV replication at <227.0 +/- 4.1 uM by quantitative Southern blot hybridization analysis; type: functional, organism-based; conditions: hepg2 2.2.15
[5] = tested on: Hepatitis B virus; assay: Antiviral activity against Hepatitis B virus infected in HepG2.2.15 assessed as inhibition of HBsAg production at <227.0 +/- 4.1 uM by EIA; type: functional, organism-based; conditions: hepg2 2.2.15
[6] = tested on: Hepatitis B virus; assay: Antiviral activity against Hepatitis B virus infected in HepG2.2.15 assessed as inhibition of HBV replication at <86.9 +/- 3.6 uM by quantitative Southern blot hybridization analysis; type: functional, organism-based; conditions: hepg2 2.2.15
[7] = tested on: Hepatitis B virus; assay: Antiviral activity against Hepatitis B virus infected in HepG2.2.15 assessed as inhibition of HBsAg production at <86.9 +/- 3.6 uM by EIA; type: functional, organism-based; conditions: hepg2 2.2.15
[8] = Selectivity index, ratio of CC50 for human HepG2.2.15 cells to IC50 for inhibition of HBsAg production; type: functional
Summary of the method: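 SI = CC50/IC50. CC50 is from neutral red uptake after 9 days of treatment. IC50 is from HBsAg EIA after eight daily doses, in 2.2.15 cells.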

[9] = tested on: Hepatitis B virus; assay: Antiviral activity against Hepatitis B virus infected in HepG2.2.15 assessed as inhibition of HBsAg production by EIA; type: functional, organism-based; conditions: HepG2 2.2.15
Summary of the method: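 HBsAg secreted into the medium by confluent 2.2.15 cultures (RPMI 1640, 2% FBS) measured by semiquantitative enzyme immunoassay eight days after the first of eight consecutive daily treatments. Medium and compound were renewed daily, with an untreated cell control. Gives the 50% inhibitory concentration; mean and SD from three separate experiments.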

[10] = tested on: Hepatitis B virus; assay: Antiviral activity against Hepatitis B virus infected in HepG2.2.15 assessed as inhibition of HBV replication at <209.8 +/- 4.7 uM by quantitative Southern blot hybridization analysis; type: functional, organism-based; conditions: hepg2 2.2.15
[11] = tested on: Hepatitis B virus; assay: Antiviral activity against Hepatitis B virus infected in HepG2.2.15 assessed as inhibition of HBsAg production at <74.8 +/- 3.9 uM by EIA; type: functional, organism-based; conditions: hepg2 2.2.15
[12] = tested on: Hepatitis B virus; assay: Antiviral activity against Hepatitis B virus infected in HepG2.2.15 assessed as inhibition of HBV replication at <74.8 +/- 3.9 uM by quantitative Southern blot hybridization analysis; type: functional, organism-based; conditions: hepg2 2.2.15
[13] = tested on: Hepatitis B virus; assay: Antiviral activity against Hepatitis B virus infected in HepG2.2.15 assessed as inhibition of HBV replication at <64.5 +/- 2.8 uM by quantitative Southern blot hybridization analysis; type: functional, organism-based; conditions: hepg2 2.2.15
[14] = tested on: Hepatitis B virus; assay: Antiviral activity against Hepatitis B virus infected in HepG2.2.15 assessed as inhibition of HBsAg production at <76.3 +/- 3.3 uM by EIA; type: functional, organism-based; conditions: hepg2 2.2.15
[15] = tested on: Hepatitis B virus; assay: Antiviral activity against Hepatitis B virus infected in HepG2.2.15 assessed as inhibition of HBV replication by quantitative Southern blot hybridization analysis; type: functional, organism-based; conditions: HepG2 2.2.15
Summary of the method: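 Confluent 2.2.15 cells in RPMI 1640 with 2% FBS, dosed daily for eight consecutive days, with medium and compound replaced each day; untreated cell control. Intracellular HBV DNA quantified by Southern blot hybridization eight days after first treatment. IC50 is 50% inhibitory concentration; mean and SD of three separate experiments.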

[16] = Selectivity index, ratio of CC50 for human HepG2.2.15 cells to IC50 for inhibition of Hepatitis B virus DNA replication; type: functional
Summary of the method: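 SI = CC50/IC50. CC50 is from neutral red uptake after 9 days of treatment. IC50 is from Southern blot of intracellular HBV DNA after eight daily doses, in 2.2.15 cells.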

[17] = tested on: Hepatitis B virus; assay: Antiviral activity against Hepatitis B virus infected in HepG2.2.15 assessed as inhibition of HBsAg production at <101.2 +/- 3.8 by EIA; type: functional, organism-based; conditions: hepg2 2.2.15
[18] = tested on: Hepatitis B virus; assay: Antiviral activity against Hepatitis B virus infected in HepG2.2.15 assessed as inhibition of HBsAg production at <80.1 +/- 3.5 uM by EIA; type: functional, organism-based; conditions: hepg2 2.2.15
[19] = tested on: Hepatitis B virus; assay: Antiviral activity against Hepatitis B virus infected in HepG2.2.15 assessed as inhibition of HBsAg production at <60.8 +/- 4.6 uM by EIA; type: functional, organism-based; conditions: hepg2 2.2.15
[20] = tested on: Hepatitis B virus; assay: Antiviral activity against Hepatitis B virus infected in HepG2.2.15 assessed as inhibition of HBsAg production at <91.2 +/- 3.5 uM by EIA; type: functional, organism-based; conditions: hepg2 2.2.15
[21] = tested on: Hepatitis B virus; assay: Antiviral activity against Hepatitis B virus infected in HepG2.2.15 assessed as inhibition of HBV replication at <64.5 +/- 4.2 uM by quantitative Southern blot hybridization analysis; type: functional, organism-based; conditions: hepg2 2.2.15
[22] = tested on: Hepatitis B virus; assay: Antiviral activity against Hepatitis B virus infected in HepG2.2.15 assessed as inhibition of HBsAg production at <64.5 +/- 4.2 uM by EIA; type: functional, organism-based; conditions: hepg2 2.2.15
[23] = tested on: Hepatitis B virus; assay: Antiviral activity against Hepatitis B virus infected in HepG2.2.15 assessed as inhibition of HBsAg production at <163.9 +/- 4.4 uM by EIA; type: functional, organism-based; conditions: hepg2 2.2.15
[24] = tested on: Hepatitis B virus; assay: Antiviral activity against Hepatitis B virus infected in HepG2.2.15 assessed as inhibition of HBsAg production at <102.7 +/- 3.3 uM by EIA; type: functional, organism-based; conditions: hepg2 2.2.15
[25] = tested on: Hepatitis B virus; assay: Antiviral activity against Hepatitis B virus infected in HepG2.2.15 assessed as inhibition of HBV replication at <102.7 +/- 3.3 uM by quantitative Southern blot hybridization analysis; type: functional, organism-based; conditions: hepg2 2.2.15
[26] = tested on: Hepatitis B virus; assay: Antiviral activity against Hepatitis B virus infected in HepG2.2.15 assessed as inhibition of HBV replication at <900.5 +/- 5.3 uM by quantitative Southern blot hybridization analysis; type: functional, organism-based; conditions: hepg2 2.2.15
[27] = tested on: Hepatitis B virus; assay: Antiviral activity against Hepatitis B virus infected in HepG2.2.15 assessed as inhibition of HBV replication at <556.9 +/- 1.8 uM by quantitative Southern blot hybridization analysis; type: functional, organism-based; conditions: hepg2 2.2.15
[28] = tested on: Hepatitis B virus; assay: Antiviral activity against Hepatitis B virus infected in HepG2.2.15 assessed as inhibition of HBV replication at <757.8 +/- 4.3 uM by quantitative Southern blot hybridization analysis; type: functional, organism-based; conditions: hepg2 2.2.15
[29] = tested on: Hepatitis B virus; assay: Antiviral activity against Hepatitis B virus infected in HepG2.2.15 assessed as inhibition of HBV replication at <739.9 +/- 3.6 uM by quantitative Southern blot hybridization analysis; type: functional, organism-based; conditions: hepg2 2.2.15
[30] = tested on: Hepatitis B virus; assay: Antiviral activity against Hepatitis B virus infected in HepG2.2.15 assessed as inhibition of HBV replication at <622.8 +/- 3.4 uM by quantitative Southern blot hybridization analysis; type: functional, organism-based; conditions: hepg2 2.2.15
[31] = tested on: Hepatitis B virus; assay: Antiviral activity against Hepatitis B virus infected in HepG2.2.15 assessed as inhibition of HBV replication at <506.3 +/- 3.2 uM by quantitative Southern blot hybridization analysis; type: functional, organism-based; conditions: hepg2 2.2.15
[32] = tested on: Hepatitis B virus; assay: Antiviral activity against Hepatitis B virus infected in HepG2.2.15 assessed as inhibition of HBsAg production at <2183.1 +/- 4.1 by EIA; type: functional, organism-based; conditions: hepg2 2.2.15

| IC50 [9] [µM] | SMILES | CC50 at 216 h [1] [µM] | Selectivity Index [8] | Selectivity Index [16] | also measured |
| --- | --- | --- | --- | --- | --- |
| – | CN(C)Cc1c(O)ccc2c1nc(CSc1ccccc1)n2C | 245 | – | – | IC50 [2]: Not Active; IC50 [3]: Not Active |
| – | Cn1c(CSc2ccccc2)nc2c(CN3CCCC3)c(O)ccc21 | 227 | – | – | IC50 [4]: Not Active; IC50 [5]: Not Active |
| – | Cn1c(CSc2ccccc2)nc2c(CN3CCOCC3)c(O)ccc21 | 86.9 | – | – | IC50 [6]: Not Active; IC50 [7]: Not Active |
| 27 | CN1CCN(Cc2c(O)ccc3c2nc(CSc2ccccc2)n3C)CC1 | 210 | 7.8 | – | IC50 [10]: Not Active |
| – | Cn1c(CSc2ccc(F)cc2)nc2c(CN3CCCC3)c(O)ccc21 | 74.8 | – | – | IC50 [11]: Not Active; IC50 [12]: Not Active |
| 10.7 | CN1CCN(Cc2c(O)ccc3c2nc(CSc2ccc(F)cc2)n3C)CC1 | 64.5 | 6 | – | IC50 [13]: Not Active |
| – | Cn1c(CSc2ccccc2)nc2c(Cn3ccnc3)c(O)ccc21 | 76.3 | – | 8.4 | IC50 [14]: Not Active; IC50 [15]: 9.1 µM |
| – | Cc1nccn1Cc1c(O)ccc2c1nc(CSc1ccccc1)n2C | 101 | – | 13 | IC50 [17]: Not Active; IC50 [15]: 7.8 µM |
| – | Cn1c(CSc2ccc(F)cc2)nc2c(Cn3ccnc3)c(O)ccc21 | 80.1 | – | 6.9 | IC50 [18]: Not Active; IC50 [15]: 11.6 µM |
| – | Cc1ccc(SCc2nc3c(Cn4ccnc4)c(O)ccc3n2C)cc1 | 60.8 | – | 1.9 | IC50 [19]: Not Active; IC50 [15]: 32.6 µM |
| – | Cc1ccc(SCc2nc3c(Cn4ccnc4C)c(O)ccc3n2C)cc1 | 91.2 | – | 2.5 | IC50 [20]: Not Active; IC50 [15]: 36.1 µM |
| – | COc1ccc(SCc2nc3c(Cn4ccnc4)c(O)ccc3n2C)cc1 | 64.5 | – | – | IC50 [21]: Not Active; IC50 [22]: Not Active |
| – | COc1ccc(SCc2nc3c(Cn4ccnc4C)c(O)ccc3n2C)cc1 | 164 | – | 3.7 | IC50 [15]: 44.5 µM; IC50 [23]: Not Active |
| – | COc1cccc(SCc2nc3c(Cn4ccnc4C)c(O)ccc3n2C)c1 | 103 | – | – | IC50 [24]: Not Active; IC50 [25]: Not Active |
| 401 | Cn1c(C[S+]([O-])c2ccccc2)nc2c(CN3CCOCC3)c(O)ccc21 (configuration not stated) | 900 | 2.2 | – | IC50 [26]: Not Active |
| 189 | Cn1c(C[S+]([O-])c2ccccc2)nc2c(Cn3ccnc3)c(O)ccc21 (configuration not stated) | 557 | 2.9 | – | IC50 [27]: Not Active |
| 176 | Cc1ccc([S+]([O-])Cc2nc3c(Cn4ccnc4)c(O)ccc3n2C)cc1 (configuration not stated) | 758 | 4.3 | – | IC50 [28]: Not Active |
| 326 | Cn1c(CS(=O)(=O)c2ccccc2)nc2c(CN3CCOCC3)c(O)ccc21 | 740 | 2.3 | – | IC50 [29]: Not Active |
| 70.2 | Cn1c(CS(=O)(=O)c2ccccc2)nc2c(Cn3ccnc3)c(O)ccc21 | 623 | 8.9 | – | IC50 [30]: Not Active |
| 62.6 | Cc1ccc(S(=O)(=O)Cc2nc3c(Cn4ccnc4)c(O)ccc3n2C)cc1 | 506 | 8.1 | – | IC50 [31]: Not Active |
| – | Nc1ccn([C@@H]2CS[C@H](CO)O2)c(=O)n1 [LAMIVUDINE] | 2180 | – | 9.1 | IC50 [32]: Not Active |
